Measurements reported in ChEMBL document CHEMBL4665801, “Pyrazole-Based Lactate Dehydrogenase Inhibitors with Optimized Cell Activity and Pharmacokinetic Properties” (J Med Chem, 2020).
Activity calls are given as the source filed them. No rule for the calls is given here.

Assays:
[1] = biological target: T1, L-lactate dehydrogenase A chain (Homo sapiens, UniProt P00338); assay: Inhibition of GS[HiBiT]GS-tagged LDHA (unknown origin) expressed in HEK-293T cells measured after 1 hr by […]; format: cell-based
Procedure, shortened: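 HEK293T cells were transiently transfected for 24 h with CMV-driven LDHA carrying a C-terminal GS[HiBiT]GS tag, then reseeded at 2500 cells/well in DPBS with Ca/Mg and 1 g/L glucose. […] Cells were lysed with NP40, and 11S (100 nM final) plus furimazine was added.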

[2] = biological target: T1, L-lactate dehydrogenase A chain; assay: Inhibition of LDHA in human MIA PaCa-2 cells assessed as decrease in lactate production incubated for 2 hrs by lactate oxidase-coupled fluorescence based assay; format: cell-based
[3] = biological target: T1, L-lactate dehydrogenase A chain; assay: Inhibition of LDHA in human A673 cells assessed as decrease in lactate production incubated for 2 hrs by lactate oxidase-coupled fluorescence based assay; format: cell-based
[4] = biological target: T1, L-lactate dehydrogenase A chain; assay: Inhibition of recombinant human LDHA using sodium pyruvate as substrate preincubated for 5 mins followed by diaphorase/resazurin addition and measured after 20 mins by fluorescence based assay
Sus scrofa = organism: Sus scrofa; assay: Inhibition of porcine heart MDH using malic acid as substrate preincubated for 10 mins followed by substrate addition and measured after 5 mins by resazurin based fluorescence based assay; details: time 15.0 min
A673 = assay: Cytotoxicity against human A673 cells assessed as reduction in cell viability after 48 hrs by CellTiter-Glo assay; format: functional, cell-based; details: A673, 48 h
[5] = biological target: L-lactate dehydrogenase B chain (Homo sapiens) (UniProt P07195); assay: Inhibition of recombinant human LDHB using sodium pyruvate as substrate preincubated for 5 mins followed by diaphorase/resazurin addition and measured after 20 mins by fluorescence based assay
Chain of L-lactate dehydrogenase B chain (Homo sapiens) (P07195 2-334 limits assumed): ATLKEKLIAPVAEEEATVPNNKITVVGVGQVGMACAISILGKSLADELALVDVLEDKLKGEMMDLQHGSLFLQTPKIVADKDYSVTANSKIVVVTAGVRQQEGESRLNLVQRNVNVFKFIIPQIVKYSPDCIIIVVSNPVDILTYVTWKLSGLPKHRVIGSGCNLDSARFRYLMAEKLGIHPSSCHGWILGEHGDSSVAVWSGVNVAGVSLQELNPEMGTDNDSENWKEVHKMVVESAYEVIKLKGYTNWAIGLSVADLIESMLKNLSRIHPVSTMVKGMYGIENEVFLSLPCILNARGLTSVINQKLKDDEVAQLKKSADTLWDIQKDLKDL

MIA PaCa-2 = assay: Cytotoxicity against human MIA PaCa-2 cells assessed as reduction in cell viability after 48 hrs by CellTiter-Glo assay; format: functional, cell-based; details: MIA PaCa-2, 48 h

SMILES | IC50 [1] [nM] | IC50 [2] [nM] | IC50 [3] [nM] | IC50 [4] [nM] | inhibition (Sus scrofa) | inhibition [5] | IC50 ([2]; mia paca-2) [nM] | IC50 ([3]; a673) [nM] | IC50 (A673) [nM] | IC50 (MIA PaCa-2) [nM]
NS(=O)(=O)c1ccc(Cc2c(-c3ccc(F)c(C#CC4CCC4)c3)nn(-c3nc(C(=O)O)cs3)c2CC2CC2)cc1F | 133 | 428 | 378 | 23 | inactive | Active |  |  | 593 | 573
Cn1cc(C#Cc2cc(-c3nn(-c4nc(C(=O)O)cs4)c(CC4CC4)c3Cc3ccc(S(N)(=O)=O)c(F)c3)ccc2F)cn1 | 189 | 1140 | 1600 | 9 | inactive | Active |  |  | 593 | 619
NS(=O)(=O)c1ccc(Cc2c(-c3ccc(F)c(C#CCC4CCCO4)c3)nn(-c3nc(C(=O)O)cs3)c2CC2CC2)cc1F (stereo unspecified) | 178 | 937 | 933 | 9 | inactive | Active |  |  | 1380 | 1220
CCC#Cc1cc(-c2nn(-c3nc(C(=O)O)cs3)c(CC3CC3)c2Cc2ccc(S(N)(=O)=O)c(F)c2)ccc1F | 112 | 470 | 487 | 14 | inactive | Active |  |  | 716 | 662
NS(=O)(=O)c1ccc(Cc2c(-c3ccc(F)c(C#Cc4cccs4)c3)nn(-c3nc(C(=O)O)cs3)c2CC2CC2)cc1F | 89 | 307 | 438 | 32 | inactive | Active |  |  | 265 | 268
N#CC#Cc1cc(-c2nn(-c3nc(C(=O)O)cs3)c(CC3CC3)c2Cc2ccc(S(N)(=O)=O)c(F)c2)ccc1F | 474 | 4400 | 4010 | 15 | inactive | Active |  |  | > 30000 | > 30000
CC(F)C#Cc1cc(-c2nn(-c3nc(C(=O)O)cs3)c(CC3CC3)c2Cc2ccc(S(N)(=O)=O)c(F)c2)ccc1F (stereo unspecified) | 127 | 822 | 800 | 14 | inactive | Active |  |  | 1130 | 1020
CC#Cc1cc(-c2nn(-c3nc(C(=O)O)cs3)c(CC3CC3)c2Cc2ccc(S(N)(=O)=O)c(F)c2)ccc1F | 119 | 450 | 505 | 11 | inactive | Active |  |  | 332 | 322
CCCCC#Cc1cc(-c2nn(-c3nc(C(=O)O)cs3)c(CC3CC3)c2Cc2ccc(S(N)(=O)=O)c(F)c2)ccc1F | 106 | 298 | 405 | 50 | inactive | Active |  |  | 773 | 845
CC(C)C#Cc1cc(-c2nn(-c3nc(C(=O)O)cs3)c(CC3CC3)c2Cc2ccc(S(N)(=O)=O)c(F)c2)ccc1F | 2050 | 487 | 284 | 21 | inactive | Active |  |  | 1010 | 756
CC(C)(C)/C=C/c1cc(-c2nn(-c3nc(C(=O)O)cs3)c(CC3CC3)c2Cc2ccc(S(N)(=O)=O)c(F)c2)ccc1F | 112 | 255 | 361 | 59 | inactive | Active |  |  | 2260 | 1900
NS(=O)(=O)c1ccc(Cc2c(-c3ccc(F)c(C#CC4CC4)c3)nn(-c3nc(C(=O)O)cs3)c2CC2CC2)cc1F | 100 | 554 | 695 | 9 | inactive | Active |  |  | 132 | 323
NS(=O)(=O)c1ccc(Cc2c(-c3ccc(F)c(C#CCC4CC4)c3)nn(-c3nc(C(=O)O)cs3)c2CC2CC2)cc1F | 89 | 259 | 234 | 31 | inactive | Active |  |  | 1020 | 1030
NS(=O)(=O)c1ccc(Cc2c(-c3ccc(F)c(C#CC(F)F)c3)nn(-c3nc(C(=O)O)cs3)c2CC2CC2)cc1F | 163 | 741 | 937 | 15 | inactive | Active |  |  | 1480 | 1330
CC(C)CC#Cc1cc(-c2nn(-c3nc(C(=O)O)cs3)c(CC3CC3)c2Cc2ccc(S(N)(=O)=O)c(F)c2)ccc1F | 89 | 487 | 284 | 54 | inactive | Active |  |  | 935 | 909
NS(=O)(=O)c1ccc(Cc2c(-c3ccc(F)c(C#CCCO)c3)nn(-c3nc(C(=O)O)cs3)c2CC2CC2)cc1F | 577 | 1660 | 2480 | 3 | inactive | Active |  |  | 1800 | 1330
C#Cc1cc(-c2nn(-c3nc(C(=O)O)cs3)c(CC3CC3)c2Cc2ccc(S(N)(=O)=O)c(F)c2)ccc1F | 253 | 660 | 902 | 9 | inactive | Active |  |  | 4350 | 4020

Further lines, with some results ahead:

IC50 [1] [nM] | IC50 [2] [nM] | IC50 [3] [nM] | IC50 [4] [nM] | inhibition (Sus scrofa) | inhibition [5] | IC50 ([2]; mia paca-2) [nM] | IC50 ([3]; a673) [nM] | SMILES | IC50 (A673) [nM] | IC50 (MIA PaCa-2) [nM]
2530 | 4760 | 1860 | 36 | inactive | Active |  |  | NS(=O)(=O)c1ccc(Cc2c(-c3cccc(-c4ccccc4)c3)nn(-c3nc(C(=O)O)cs3)c2C2CC2(F)F)cc1 (stereo unspecified) | 24400 | 17700
15800 | 19400 | 9720 | 274 | inactive | Active |  |  | NS(=O)(=O)c1ccc(Cc2c(-c3cccc(-c4ccccc4)c3)nn(-c3nc(C(=O)O)cs3)c2CC(F)(F)F)cc1 | 148 | 3170
179 | 203 | 296 | 385 | inactive | Active |  |  | CC(C)c1ccc(C#Cc2cccc(-c3nn(-c4nc(C(=O)O)cs4)c(CC4CC4)c3Cc3ccc(S(N)(=O)=O)c(F)c3)c2)s1 | 528 | 590
101 |  |  | 13 | inactive | Active | 1180 | 1170 | Cc1nc(C#Cc2cccc(-c3nn(-c4nc(C(=O)O)cs4)c(CC4CC4)c3Cc3ccc(S(N)(=O)=O)c(F)c3)c2)cs1 | 347 | 471
14000 | > 30000 | > 30000 | 450 | inactive | Active |  |  | NS(=O)(=O)c1ccc(Cc2c(-c3ccc(F)c(C#CC(F)(F)F)c3)nn(-c3nc(C(=O)O)cs3)c2CC2CC2)cc1F | > 30000 | > 30000
299 | 218 | 161 | 235 | inactive | Active |  |  | Cc1cc(C#Cc2cccc(-c3nn(-c4nc(C(=O)O)cs4)c(CC4CC4)c3Cc3ccc(S(N)(=O)=O)c(F)c3)c2)c(C)s1 | 716 | 810
95 | 417 | 547 | 52 | inactive | Active |  |  | Cc1ccc(C#Cc2cccc(-c3nn(-c4nc(C(=O)O)cs4)c(CCC4CC4)c3Cc3ccc(S(N)(=O)=O)c(F)c3)c2)o1 | 137 | 137
727 | 804 | 509 | 36 | inactive | Active |  |  | NS(=O)(=O)c1ccc(Cc2c(-c3cccc(-c4ccccc4)c3)nn(-c3nc(C(=O)O)cs3)c2CCC2CC2)cc1 | 1960 | 6200
90 | 253 | 300 | 24 | inactive | Active |  |  | Cc1nc(C#Cc2cccc(-c3nn(-c4nc(C(=O)O)cs4)c(CCC4CC4)c3Cc3ccc(S(N)(=O)=O)c(F)c3)c2)cs1 | 219 | 219
303 | 12800 | 20200 | 4100 | inactive | Active |  |  | NS(=O)(=O)c1ccc(Cc2c(-c3cccc(-c4ccccc4)c3)nn(-c3nc(C(=O)O)cs3)c2C2(C(F)(F)F)CC2)cc1 | > 30000 | > 30000
